Measurements: ChEMBL document CHEMBL3779892, “Increasing the binding affinity of VEGFR-2 inhibitors by extending their hydrophobic interaction with the active site: Design, synthesis and biological evaluation of 1-substituted-4-(4-methoxybenzyl)phthalazine derivatives” (Eur J Med Chem, 2016)

Columns and labels:
Assay type in all cases: functional
CCRF-CEM = assay: Growth inhibition of human CCRF-CEM cells at 10 uM after 48 hrs by sulforhodamine B assay; conditions: read-out: GI
Method in brief: (§1)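 Run at NCI on the 60-line panel. Cells grown in RPMI 1640 with 5% FBS and 2 mM L-glutamine, plated at 5000–40,000 cells/well by doubling time, and held 24 h at 37 °C before dosing. Drug (DMSO stock) given at a single final 10 µM in triplicate wells for 48 h. Adherent cells fixed with cold TCA (10% final), suspension cells with 16% TCA. SRB stain read at 515 nm. Percent growth from Tz, C and Ti.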

M14 = assay: Growth inhibition of human M14 cells at 10 uM after 48 hrs by sulforhodamine B assay; conditions: M14, 48 h, read-out: GI; method in brief: as §1
[1] = Growth inhibition of human SNB75 cells at 10 uM after 48 hrs by sulforhodamine B assay; conditions: SNB-75, 48 h, read-out: GI; method in brief: as §1
[2] = Growth inhibition of human SF539 cells at 10 uM after 48 hrs by sulforhodamine B assay; conditions: SF-539, 48 h, read-out: GI; method in brief: as §1
[3] = Growth inhibition of human RPMI8226 cells at 10 uM after 48 hrs by sulforhodamine B assay; conditions: RPMI-8226, 48 h, read-out: GI; method in brief: as §1
A498 = assay: Growth inhibition of human A498 cells at 10 uM after 48 hrs by sulforhodamine B assay; conditions: A498, 48 h, read-out: GI; method in brief: as §1
SN12C = assay: Growth inhibition of human SN12C cells at 10 uM after 48 hrs by sulforhodamine B assay; conditions: read-out: GI; method in brief: as §1
NCI-H322M = assay: Growth inhibition of human NCI-H322M cells at 10 uM after 48 hrs by sulforhodamine B assay; conditions: read-out: GI; method in brief: as §1
HT-29 = assay: Growth inhibition of human HT-29 cells at 10 uM after 48 hrs by sulforhodamine B assay; conditions: HT-29, 48 h, read-out: GI; method in brief: as §1
[4] = Growth inhibition of human SF295 cells at 10 uM after 48 hrs by sulforhodamine B assay; conditions: SF-295, 48 h, read-out: GI; method in brief: as §1
[5] = Growth inhibition of human Hs 578T cells at 10 uM after 48 hrs by sulforhodamine B assay; conditions: read-out: GI; method in brief: as §1
[6] = Growth inhibition of human TK10 cells at 10 uM after 48 hrs by sulforhodamine B assay; conditions: TK-10, 48 h, read-out: GI
Method in brief: (§2)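 NCI-60 panel, adherent cells grown in RPMI 1640 with 5% FBS and 2 mM L-glutamine, plated at 5000–40,000 cells/well and preincubated 24 h at 37 °C, 5% CO2. 10 µM final compound from DMSO stock, triplicate wells, 48 h. Fixed with cold TCA (10% final, 60 min, 4 °C) and stained with 0.4% SRB. Absorbance read at 515 nm; growth calculated against time-zero and control wells.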

[7] = Growth inhibition of human OVCAR8 cells at 10 uM after 48 hrs by sulforhodamine B assay; conditions: OVCAR-8, 48 h, read-out: GI; method in brief: as §1
NCI-H460 = assay: Growth inhibition of human NCI-H460 cells at 10 uM after 48 hrs by sulforhodamine B assay; conditions: NCI-H460, 48 h, read-out: GI; method in brief: as §1
MDA-MB-435 = assay: Growth inhibition of human MDA-MB-435 cells at 10 uM after 48 hrs by sulforhodamine B assay; conditions: MDA-MB-435, 48 h, read-out: GI; method in brief: as §1
[8] = Growth inhibition of human NCI-ADR-RES cells at 10 uM after 48 hrs by sulforhodamine B assay; conditions: read-out: GI; method in brief: as §1
[9] = Growth inhibition of human OVCAR5 cells at 10 uM after 48 hrs by sulforhodamine B assay; conditions: OVCAR-5, 48 h, read-out: GI; method in brief: as §1
SK-MEL-28 = assay: Growth inhibition of human SK-MEL-28 cells at 10 uM after 48 hrs by sulforhodamine B assay; conditions: SK-MEL-28, 48 h, read-out: GI; method in brief: as §1
NCI-H23 = assay: Growth inhibition of human NCI-H23 cells at 10 uM after 48 hrs by sulforhodamine B assay; conditions: NCI-H23, 48 h, read-out: GI; method in brief: as §1
A549 = assay: Growth inhibition of human A549 cells at 10 uM after 48 hrs by sulforhodamine B assay; conditions: A549, 48 h, read-out: GI; method in brief: as §1
MDA-MB-231 = assay: Growth inhibition of human MDA-MB-231 cells at 10 uM after 48 hrs by sulforhodamine B assay; conditions: MDA-MB-231, 48 h, read-out: GI; method in brief: as §1
[10] = Growth inhibition of human HOP62 cells at 10 uM after 48 hrs by sulforhodamine B assay; conditions: HOP-62, 48 h, read-out: GI; method in brief: as §1
NCI-H522 = assay: Growth inhibition of human NCI-H522 cells at 10 uM after 48 hrs by sulforhodamine B assay; conditions: NCI-H522, 48 h, read-out: GI; method in brief: as §1
[11] = Growth inhibition of human SNB19 cells at 10 uM after 48 hrs by sulforhodamine B assay; conditions: SNB-19, 48 h, read-out: GI; method in brief: as §1
[12] = Growth inhibition of human OVCAR4 cells at 10 uM after 48 hrs by sulforhodamine B assay; conditions: OVCAR-4, 48 h, read-out: GI; method in brief: as §1
[13] = Growth inhibition of human UO31 cells at 10 uM after 48 hrs by sulforhodamine B assay; conditions: UO-31, 48 h, read-out: GI; method in brief: as §2
T47D = assay: Growth inhibition of human T47D cells at 10 uM after 48 hrs by sulforhodamine B assay; conditions: read-out: GI; method in brief: as §2
[14] = Growth inhibition of human DU145 cells at 10 uM after 48 hrs by sulforhodamine B assay; conditions: DU-145, 48 h, read-out: GI; method in brief: as §1
[15] = Growth inhibition of human UACC257 cells at 10 uM after 48 hrs by sulforhodamine B assay; conditions: UACC-257, 48 h, read-out: GI; method in brief: as §2
K562 = assay: Growth inhibition of human K562 cells at 10 uM after 48 hrs by sulforhodamine B assay; conditions: K562, 48 h, read-out: GI; method in brief: as §1
MCF7 = assay: Growth inhibition of human MCF7 cells at 10 uM after 48 hrs by sulforhodamine B assay; conditions: MCF7, 48 h, read-out: GI; method in brief: as §1
MDA-MB-468 = assay: Growth inhibition of human MDA-MB-468 cells at 10 uM after 48 hrs by sulforhodamine B assay; conditions: MDA-MB-468, 48 h, read-out: GI; method in brief: as §1
[16] = Growth inhibition of human Caki1 cells at 10 uM after 48 hrs by sulforhodamine B assay; conditions: CAKI-1, 48 h, read-out: GI; method in brief: as §1
[17] = Growth inhibition of human PC3 cells at 10 uM after 48 hrs by sulforhodamine B assay; conditions: PC-3, 48 h, read-out: GI; method in brief: as §1
KM12 = assay: Growth inhibition of human KM12 cells at 10 uM after 48 hrs by sulforhodamine B assay; conditions: KM12, 48 h, read-out: GI; method in brief: as §1
[18] = Growth inhibition of human LOXIMVI cells at 10 uM after 48 hrs by sulforhodamine B assay; conditions: LOX IMVI, read-out: GI; method in brief: as §1

Compound | inhibition of growth at 10 µM (CCRF-CEM) [%] | inhibition of growth at 10 µM (M14) [%] | inhibition of growth at 10 µM [1] [%] | inhibition of growth at 10 µM [2] [%] | inhibition of growth at 10 µM [3] [%] | inhibition of growth at 10 µM (A498) [%] | inhibition of growth at 10 µM (SN12C) [%] | inhibition of growth at 10 µM (NCI-H322M) [%] | inhibition of growth at 10 µM (HT-29) [%] | inhibition of growth at 10 µM [4] [%] | inhibition of growth at 10 µM [5] [%] | inhibition of growth at 10 µM [6] [%] | inhibition of growth at 10 µM [7] [%] | inhibition of growth at 10 µM (NCI-H460) [%] | inhibition of growth at 10 µM (MDA-MB-435) [%] | inhibition of growth at 10 µM [8] [%] | inhibition of growth at 10 µM [9] [%] | inhibition of growth at 10 µM (SK-MEL-28) [%] | inhibition of growth at 10 µM (NCI-H23) [%] | inhibition of growth at 10 µM (A549) [%] | also measured
COc1ccc(Cc2nnc(Nc3ccc(NC(=O)Nc4ccc(OC)cc4)cc3)c3ccccc23)cc1 | 40 | < 30 | 50 | 49 | 91 | < 30 | < 30 | < 30 | 34 | 81 | 96 | < 30 | < 30 | < 30 | < 30 | < 30 | < 30 | < 30 | < 30 | < 30 | inhibition of growth at 10 µM (MDA-MB-231): 46%; inhibition of growth at 10 µM [10]: 33%; inhibition of growth at 10 µM (NCI-H522): 36%; inhibition of growth at 10 µM [11]: < 30%; inhibition of growth at 10 µM [12]: < 30%; inhibition of growth at 10 µM [13]: < 30%; inhibition of growth at 10 µM (T47D): 42%; inhibition of growth at 10 µM [14]: < 30%; inhibition of growth at 10 µM [15]: < 30%; inhibition of growth at 10 µM (K562): < 30%; inhibition of growth at 10 µM (MCF7): 30%; inhibition of growth at 10 µM (MDA-MB-468): < 30%; inhibition of growth at 10 µM [16]: < 30%; inhibition of growth at 10 µM [17]: 30%; inhibition of growth at 10 µM (KM12): 39%; inhibition of growth at 10 µM [18]: < 30%
COc1ccc(Cc2nnc(Nc3ccc(NC(=O)Nc4cccc(OC)c4)cc3)c3ccccc23)cc1 | < 30 | < 30 | < 30 | 35 | 43 | < 30 | < 30 | < 30 | < 30 | < 30 | 50 | < 30 | < 30 | < 30 | < 30 | < 30 | < 30 | < 30 | < 30 | < 30 | inhibition of growth at 10 µM (MDA-MB-231): < 30%; inhibition of growth at 10 µM [10]: < 30%; inhibition of growth at 10 µM (NCI-H522): < 30%; inhibition of growth at 10 µM [11]: < 30%; inhibition of growth at 10 µM [12]: < 30%; inhibition of growth at 10 µM [13]: < 30%; inhibition of growth at 10 µM (T47D): < 30%; inhibition of growth at 10 µM [14]: < 30%; inhibition of growth at 10 µM [15]: < 30%; inhibition of growth at 10 µM (K562): < 30%; inhibition of growth at 10 µM (MCF7): < 30%; inhibition of growth at 10 µM (MDA-MB-468): < 30%; inhibition of growth at 10 µM [16]: < 30%; inhibition of growth at 10 µM [17]: < 30%; inhibition of growth at 10 µM (KM12): < 30%; inhibition of growth at 10 µM [18]: < 30%
COc1ccc(Cc2nnc(Nc3ccc(NC(=O)Nc4ccc(Cl)c(C(F)(F)F)c4)cc3)c3ccccc23)cc1 | 55 | 40 | 50 | < 30 | 66 | < 30 | < 30 | 30 | 61 | 50 | 48 | < 30 | 66 | 36 | 35 | 67 | 30 | < 30 | < 30 | 48 | inhibition of growth at 10 µM (MDA-MB-231): 41%; inhibition of growth at 10 µM [10]: < 30%; inhibition of growth at 10 µM (NCI-H522): 68%; inhibition of growth at 10 µM [11]: 45%; inhibition of growth at 10 µM [12]: 60%; inhibition of growth at 10 µM [13]: < 30%; inhibition of growth at 10 µM (T47D): 47%; inhibition of growth at 10 µM [14]: < 30%; inhibition of growth at 10 µM [15]: < 30%; inhibition of growth at 10 µM (K562): 43%; inhibition of growth at 10 µM (MCF7): 46%; inhibition of growth at 10 µM (MDA-MB-468): 37%; inhibition of growth at 10 µM [16]: < 30%; inhibition of growth at 10 µM [17]: 45%; inhibition of growth at 10 µM (KM12): 51%; inhibition of growth at 10 µM [18]: 32%
